Test results taken from ChEMBL document CHEMBL3045942, “Design, synthesis, and anti-tobacco mosaic virus (TMV) activity of phenanthroindolizidines and their analogues” (2012).

Key:
Assay type in all cases: functional
[1] = test system: Tobacco mosaic virus; experiment: In vivo antiviral activity against Tobacco mosaic virus (TMV) inoculated right side of Nicotiana tabacum L. leaves assessed as protection effect at 100 ug/mL preincubated 12 hr before viral challenge measured after 3 to 4 days
Procedure, shortened: (§1)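 Protective test on same-age growing Xanthi nc tobacco leaves. Compound solution was smeared on the left half and solvent on the right half as control. After 12 h, leaves were inoculated with TMV applied by brush. Inhibition % = (mean control lesions − mean treated lesions)/mean control lesions × 100. Three replicates.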

[2] = test system: Tobacco mosaic virus; experiment: In vivo antiviral activity against Tobacco mosaic virus (TMV) inoculated right side of Nicotiana tabacum L. leaves assessed as protection effect at 500 ug/mL preincubated 12 hr before viral challenge measured after 3 to 4 days; procedure, shortened: as §1
[3] = test system: Tobacco mosaic virus; experiment: In vivo antiviral activity against Tobacco mosaic virus (TMV) pre-inoculated Nicotiana tabacum L. leaves assessed as curative effect at 100 ug/mL measured after 3 to 4 days
Procedure, shortened: (§2)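 Curative test on same-age growing Xanthi nc leaves. Whole leaves were first inoculated with TMV (6.0 × 10−3 mg mL−1), then washed with water and dried. Compound solution was smeared on the left half and solvent on the right half as control. Local lesions were counted 3–4 days after inoculation, and inhibition % was derived from mean lesion numbers. Three replicates.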

[4] = test system: Tobacco mosaic virus; experiment: In vivo antiviral activity against Tobacco mosaic virus (TMV) pre-inoculated Nicotiana tabacum L. leaves assessed as curative effect at 500 ug/mL measured after 3 to 4 days; procedure, shortened: as §2
[5] = test system: Tobacco mosaic virus; experiment: In vivo antiviral activity against Tobacco mosaic virus (TMV) inoculated left side of Nicotiana tabacum L. leaves assessed as inactivation effect at 100 ug/mL co-incubated with virus measured after 3 to 4 days
Procedure, shortened: (§3)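 Inactivation test in N. tabacum var. Xanthi nc. Virus was mixed with an equal volume of compound solution for 30 min and the mixture inoculated on the left leaf half. The right half received a solvent–virus mixture as control. Local lesions were counted 3–4 days after inoculation. Inhibition % was calculated from mean lesion numbers of control versus treated halves. Three replicates.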

[6] = test system: Tobacco mosaic virus; experiment: In vivo antiviral activity against Tobacco mosaic virus (TMV) inoculated left side of Nicotiana tabacum L. leaves assessed as inactivation effect at 500 ug/mL co-incubated with virus measured after 3 to 4 days; procedure, shortened: as §3
[7] = test system: Tobacco mosaic virus; experiment: Antiviral activity against Tobacco mosaic virus (TMV) inoculated in 5-6 growth stage leaf assessed as inhibition effect at 100 ug/mL at 25 degC after 72 hr by half-leaf method
Procedure, shortened: (§4)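 Half-leaf assay on fresh leaves of Nicotiana tabacum var. Xanthi nc at the 5–6 growth stage. Leaves were rub-inoculated with leaf juice (TMV 5.88 × 10−2 μg mL−1) and cut in halves along the main vein. One half was immersed in compound solution and the other in double-distilled water for 20 min, then kept at 25 °C for 72 h. Inhibition % = (mean control lesions − mean treated lesions)/mean control lesions × 100. At least 3 replicates.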

[8] = test system: Tobacco mosaic virus; experiment: Antiviral activity against Tobacco mosaic virus (TMV) inoculated in 5-6 growth stage leaf assessed as inhibition effect at 500 ug/mL at 25 degC after 72 hr by half-leaf method; procedure, shortened: as §4

Structure (SMILES)	Activity [1]	Activity [2]	Activity [3]	Activity [4]	Activity [5]	Activity [6]	inhibition at 100 µg/mL [7]	inhibition at 500 µg/mL [8]
CNCC(=O)N[C@@H](CO)C(=O)N[C@H]1[C@H](O)[C@@H](O)[C@H](n2ccc(N)nc2=O)O[C@@H]1C(N)=O [NINGNANMYCIN]	25.2%	66.6%	18.9%	56%	37.7%	68.5%	30.4%	71.4%
COc1cc2c3c(c4cc(OC)c(OC)cc4c2cc1OC)CN1CCC[C@@H]1C3 [TYLOPHORINE]	22.5%	47.6%	26.4%	44.2%	15.1%	39%	21.1%	49.7%
COc1cc2c3c(c4cc(OC)c(OC)cc4c2cc1OC)C(=O)n1cccc1C3	5.3%	21.5%	0%	17.5%	8.5%	22.6%	0%	15.3%
COc1ccc2c3c(c4cc(OC)c(OC)cc4c2c1)[C@H](O)[C@@H]1CCCN1C3	0%	21.2%	0%	19.3%	0%	24.8%	23%	51.2%
COc1cc2c3c(c4cc(OC)c(OC)cc4c2cc1OC)C(=O)N1CCC[C@H]1C3	23.4%	43.5%	14.8%	30.1%	20.5%	37%	30.9%	48.1%
COc1cc2c3c(c4cc(OC)c(OC)cc4c2cc1OC)[C@H](O)[C@@H]1CCCN1C3	20%	63.7%	30.6%	61.9%	32.9%	57.8%	34.7%	62.4%
COc1ccc2c3c(c4cc(OC)c(OC)cc4c2c1)C[C@H]1CCCN1C3 [(-)-ANTOFINE]	20.4%	45.5%	19.4%	46%	15.3%	42.7%	27.4%	52.8%
COc1ccc2c3c(c4cc(OC)c(OC)cc4c2c1)[C@@H](O)[C@H]1CCCN1C3	7.3%	39.6%	10.2%	34.9%	14.2%	38.5%	21.6%	43.5%
COc1cc2cc(CN3CCC[C@H]3C)c3cc(OC)c(OC)cc3c2cc1OC	13.1%	39.6%	0%	25.8%	0%	25.2%	0%	29.8%
COc1ccc2c3c(c4cc(OC)c(OC)cc4c2c1)CN1CCC[C@@H]1C3	31.7%	60.5%	24.5%	44.7%	23.6%	48.9%	32.9%	56.5%
COc1cc2c3c(c4cc(OC)c(OC)cc4c2cc1OC)NC[C@H]1CCCN1C3	33.7%	46.5%	28.7%	44.6%	12.6%	31.5%	23.1%	40.4%
COc1cc2c3c(c4cc(OC)c(OC)cc4c2cc1OC)NC(=O)[C@H]1CCCN1C3	19.7%	36.4%	18.9%	35.7%	21.2%	34.9%	20%	32.2%
COc1cc2c3c(c4cc(OC)c(OC)cc4c2cc1OC)NC[C@@H]1CCCN1C3	28.5%	53.6%	22.7%	44.6%	20.3%	42.5%	18.5%	50%
COc1cc2c3c(c4cc(OC)c(OC)cc4c2cc1OC)[C@@H](O)[C@H]1CCCN1C3	26.5%	53.9%	32.8%	43.4%	26.7%	49.2%	23%	51.2%
COc1cc2c3c(c4cc(OC)c(OC)cc4c2cc1OC)NC(=O)[C@@H]1CCCN1C3	7.6%	29.7%	0%	31.5%	22.2%	32.9%	4.6%	34.8%
COc1ccc2c3c(c4cc(OC)c(OC)cc4c2c1)C[C@@H]1CCCN1C3 [HYPOESTESTATIN 1]	28.4%	56.4%	26.7%	55.5%	37.2%	51.1%	30.5%	60.2%
COc1cc2c3c(c4cc(OC)c(OC)cc4c2cc1OC)CN1CCC[C@H]1C3 [(S)-TYLOPHORINE]	28.6%	56.8%	37%	53.8%	34.2%	50.5%	36.9%	54.1%
NC(=O)c1ncn([C@@H]2O[C@H](CO)[C@@H](O)[C@H]2O)n1 [RIBAVIRIN]	7.5%	38.9%	8.2%	36.7%	9.8%	33.8%	12.5%	40%
COc1ccc2c3c(c4cc(OC)c(OC)cc4c2c1)CN1CCC[C@H]1C3	51.3%	70.2%	43.7%	65.1%	40.3%	59.8%	50%	71.2%
